The record followed here is ChEMBL document CHEMBL3588809, “Antioxidant and Anti-Inflammatory Phenolic Glycosides from Clematis tashiroi” (J Nat Prod, 2015).

The structures appear in SMILES notation. pEC50, pIC50: −log10 of the molar value. Activity calls are given as the source filed them. The calls are words filed in the database; no cut-off is given here.

A short description of data set [1]: Antioxidant activity assessed as DPPH free radical scavenging activity at 100 ug/ml incubated for 30 mins by ELISA method. The data set is classed as physicochemical. The conditions noted are these: 0.5 h. An outline of the steps:
(§1)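 Sample (120 μL, 10−100 μg/mL) mixed with 30 μL of 0.75 mM DPPH in methanol, shaken in the dark at room temperature for 30 min, absorbance read at 517 nm on a plate reader. Methanol negative control, α-tocopherol (10−40 μg/mL) positive control. ED50 taken as concentration scavenging 50% of DPPH radicals.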

Data set [2] concerns RAW264.7. The experiment in a line: Anti-inflammatory activity in mouse RAW264.7 cells assessed as inhibition of LPS-induced nitric oxide production at 20 ug/ml incubated for 24 hrs by Griess reagent based assay. The data set is classed as functional, cell-based. An outline of the steps:
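RAW 264.7 macrophages grown in DMEM with 5% heat-inactivated fetal calf serum at 37 °C, 5% CO2. Cells seeded at 2 × 10^5/well, treated with compound (DMSO stock diluted in PBS) together with LPS 1000 ng/mL for 24 h. Medium nitrite read with Griess reagent at 550 nm against NaNO2 standard curve; LPS-only NO set as 100%; triplicate; quercetin positive control.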

Data set [3] can be described thus: Antioxidant activity assessed as DPPH free radical scavenging activity incubated for 30 mins by ELISA method. The data set is classed as physicochemical. The conditions noted are these: 0.5 h; read-out: ED50 (the source's name). An outline of the steps:
as §1

Data set [4] deals with RAW264.7. Description: Anti-inflammatory activity in mouse RAW264.7 cells assessed as inhibition of LPS-induced nitric oxide production incubated for 24 hrs by Griess reagent based assay. The data set is classed as functional, cell-based. The conditions noted are these: RAW264.7, 24 h. The method in brief:
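RAW 264.7 macrophages grown in DMEM with 5% heat-inactivated FCS at 37 °C, 5% CO2; plated at 2 × 10^5 cells/well and stimulated with LPS (1000 ng/mL) concurrently with test agents (DMSO stocks diluted in PBS) for 24 h. Nitrite in medium measured with Griess reagent at 550 nm against NaNO2 standard curve; LPS-only set as 100%; triplicates; IC50 reported.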

On to `O=C(/C=C/c1ccc(O)cc1)OC[C@H]1O[C@@H](Oc2cc(/C=C/C(=O)O[C@@H]3O[C@H](CO)[C@@H](O)[C@H](O)[C@H]3O)ccc2O)[C@H](O)[C@@H](O)[C@@H]1O`, for which the Activity in data set [1] came to 32.2%. For the same compound, in the data set on RAW264.7 [2], the inhibition entry is “inactive”.

For the compound `O=C(O)/C=C/c1ccc(O[C@@H]2O[C@H](CO)[C@@H](O)[C@H](O)[C@H]2O)c(O)c1`, the pEC50 in data set [3] is 3.76. The Activity in data set [1] is on record as 91.2%. For the same compound, the inhibition result with RAW264.7 [2] was “inactive”.

Turning to `O=C(/C=C/c1ccc(O)c(O)c1)OC[C@H]1O[C@@H](Oc2ccc(/C=C/C(=O)O[C@@H]3O[C@H](CO)[C@@H](O)[C@H](O)[C@H]3O)cc2)[C@H](O)[C@@H](O)[C@@H]1O`, the pEC50 in data set [3] is 4.33. In addition, the Activity in data set [1] was 99.7%. In the data set on RAW264.7 [2], the inhibition result was “inactive”.

`O=C(/C=C/c1ccc(O[C@@H]2O[C@H](COC(=O)/C=C/c3ccc(O)c(O)c3)[C@@H](O)[C@H](O)[C@H]2O)c(O)c1)OC[C@H]1O[C@@H](Oc2cc(/C=C/c3ccc(O)c(O)c3)oc(=O)c2)[C@H](O)[C@@H](O)[C@@H]1O`: the pEC50 in data set [3] is 4.77. Moreover, the Activity in data set [1] was 98.8%. In addition, in the data set on RAW264.7 [2], the inhibition entry was “inactive”.

As to `O=C(/C=C/c1ccc(O)cc1)OC[C@H]1OC(O)[C@H](O)[C@@H](O)[C@@H]1O` (some centres undefined), in data set [1], the Activity turned out to be 5%. The inhibition entry with RAW264.7 [2] was “inactive”.

As for `O=C(/C=C/c1ccc(O)c(O)c1)OC[C@H]1O[C@@H](Oc2cc(/C=C/c3ccc(O)c(O)c3)oc(=O)c2)[C@H](O)[C@@H](O)[C@@H]1O`, in data set [3], the pEC50 is 4.89. In data set [1], the Activity is listed as 99%. The pIC50 in the data set with RAW264.7 [4] is 4.83.

For the compound `COc1cc(/C=C/C(=O)OC[C@H]2O[C@@H](Oc3ccc(/C=C/C(=O)O[C@@H]4O[C@H](CO)[C@@H](O)[C@H](O)[C@H]4O)cc3O)[C@H](O)[C@@H](O)[C@@H]2O)ccc1O`, in data set [3], the pEC50 was 4.06. Besides, the Activity in data set [1] was determined as 74.8%. In addition, the inhibition result in the data set on RAW264.7 [2] was “inactive”.

As for `O=C(/C=C/c1ccc(O)c(O)c1)O[C@@H]1O[C@H](CO)[C@@H](O)[C@H](O)[C@H]1O`, in data set [3], the pEC50 was 4.54. Besides, the Activity in data set [1] stood at 99.3%. Moreover, in the data set with RAW264.7 [2], the inhibition result is “inactive”.

Take `O=C(/C=C/c1ccc(O)cc1)OC[C@H]1O[C@@H](Oc2ccc(/C=C/C(=O)O[C@@H]3O[C@H](CO)[C@@H](O)[C@H](O)[C@H]3O)cc2O)[C@H](O)[C@@H](O)[C@@H]1O`: the Activity in data set [1] is given as 7.8%. Moreover, in the data set with RAW264.7 [2], the inhibition result was “inactive”.

Turning to `O=C(/C=C/c1ccc(O)c(O)c1)OC[C@H]1O[C@@H](Oc2ccc(/C=C/C(=O)O[C@@H]3O[C@H](CO)[C@@H](O)[C@H](O)[C@H]3O)cc2O)[C@H](O)[C@@H](O)[C@@H]1O`, the pEC50 in data set [3] is 4.88. Moreover, the Activity in data set [1] is 99.8%. In addition, the inhibition result in the data set with RAW264.7 [2] was “inactive”.

In the case of `O=C(/C=C/c1ccc(O)c(O)c1)OC[C@H]1O[C@@H](Oc2cc(/C=C/C(=O)O[C@@H]3O[C@H](CO)[C@@H](O)[C@H](O)[C@H]3O)ccc2O)[C@H](O)[C@@H](O)[C@@H]1O`, in data set [3], the pEC50 is 4.40. Also, the Activity in data set [1] was 99.4%. The inhibition entry in the data set on RAW264.7 [2] was “inactive”.

With `Cc1c(C)c2c(c(C)c1O)CCC(C)(CCCC(C)CCCC(C)CCCC(C)C)O2` (racemic) [alpha-TOCHOPHEROL], the pEC50 in data set [3] was 4.56.

For the compound `O=c1c(O)c(-c2ccc(O)c(O)c2)oc2cc(O)cc(O)c12` [QUERCETIN], the pIC50 in the data set with RAW264.7 [4] was 5.74.

With `O=C(/C=C/c1ccc(O)c(O)c1)OC[C@H]1OC(O)[C@H](O)[C@@H](O)[C@@H]1O` (some centres undefined), in data set [1], the Activity is recorded as 9.8%. Also, the inhibition entry with RAW264.7 [2] is “inactive”.
